Rce1 inhib = inhibitors of yeast Ras-converting enzyme; calls only; actives 0.27% (n = 290,000); yeast membranes, quenched prenylated peptide cleavage fluorescence; Q03530;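 active means fall in fluorescence gain of 50% or more versus controls, with final raw signal at or below 3038400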
Target sequence (Q03530 whole entry, looked up): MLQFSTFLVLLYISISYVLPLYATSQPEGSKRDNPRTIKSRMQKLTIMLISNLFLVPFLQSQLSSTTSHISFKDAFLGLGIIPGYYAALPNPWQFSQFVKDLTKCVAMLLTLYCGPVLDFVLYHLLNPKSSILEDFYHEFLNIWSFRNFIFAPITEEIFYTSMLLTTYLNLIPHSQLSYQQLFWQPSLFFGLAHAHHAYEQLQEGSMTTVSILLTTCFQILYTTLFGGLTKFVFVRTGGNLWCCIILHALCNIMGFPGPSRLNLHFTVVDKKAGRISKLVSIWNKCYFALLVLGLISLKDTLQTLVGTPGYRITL
NR1D1 modulator = modulators of human Rev-erb alpha DNA binding. P20393. Rev-erbα–FITC-DNA binding, fluorescence polarization, 90 min. activity, % at 10 µM. actives 0.79% (n = 370,000). AID 1259318;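 active means activity above about 14%, limit read from the data; passing the limit was not always enough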
beta cell repl = inducers of beta-cell replication in MIN6 cells. MIN6 cells proliferation, ATPlite luminescence, 48 h; cells starved in 0.2% serum; 100% = growth in 10% serum. proliferation, % at 10 µM. actives 0.29% (n = 330,000). AID 2380;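 active means compounds whose signal lies at least 3.5 SD above the mean of all wells on their plate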
PG9 binder = small molecules binding HIV-1 gp120 antibody PG9; inhibition, % at 6.7 µM; TR-FRET gp120-PG9 antibody binding; actives 0.43% (n = 360,000); AID 624416; in the data active means inhibition above about 8.5%
CR mimetic SO = lowers age-related superoxide in aged yeast cells. AID 2690. superoxide response (% of plate mean), % at 10 µM. S. cerevisiae aged cells, superoxide DHE fluorescence; stronger effect = lower value. actives 0.18% (n = 330,000);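 active means superoxide response under a set limit, about three screen SD below normal, cut at about 65% in these data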;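 further: yeast aged for seven days with compound at 30 °C before DHE staining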
UCH37 DUB inh = blocks the human deubiquitinase UCH37; purified proteasome/UCH37, Ub-AMC cleavage fluorescence; AID 588478; actives 0.33% (n = 330,000); inhibition, % (concentration not given with the values); Q9Y5K5;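 active means mean inhibition over replicate wells above about 20%, limit read from the data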
Target sequence (Q9Y5K5 whole entry, looked up): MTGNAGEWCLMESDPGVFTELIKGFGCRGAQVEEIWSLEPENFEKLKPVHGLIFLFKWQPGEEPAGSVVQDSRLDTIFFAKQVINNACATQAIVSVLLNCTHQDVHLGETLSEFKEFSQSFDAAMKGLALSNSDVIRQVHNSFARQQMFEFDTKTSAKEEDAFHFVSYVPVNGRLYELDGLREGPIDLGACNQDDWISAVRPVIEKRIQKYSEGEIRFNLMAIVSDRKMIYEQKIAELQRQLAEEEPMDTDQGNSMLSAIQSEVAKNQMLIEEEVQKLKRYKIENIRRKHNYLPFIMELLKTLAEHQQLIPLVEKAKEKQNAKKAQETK
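Material: human UCH37 enzyme supplied as purified proteasome complex / Amount: 0.15 nM proteasome as dispensed / Buffer or medium: pH 7.4 Tris-HCl (50 mM) with ovalbumin, ATP-MgCl2, DTT / Times: preincubation 30 min, reaction 25 min, room temperature / Technique: AMC fluorescence from Ub-AMC cleavage, excitation 355 nm, emission 460 nm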
NR1D1 mod conf = confirmation of modulators of human Rev-erb alpha DNA binding | Rev-erb alpha FITC-DNA binding, fluorescence polarization, 90 min | AID 1259319 | shares compounds with NR1D1 modulator | actives 61% (n = 3,000) | activation, % at 25 µM;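 active means activation at or above a set limit, or at least 3 SD above the negative control mean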
RORg DNA counter = affects RORgamma DNA binding in a Rev-erb alpha counter-screen; shares compounds with NR1D1 modulator; purified RORgamma protein-FITC-DNA binding, fluorescence polarization; IC50, µM; actives 8% (n = 910); AID 1259320;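 active means Compounds whose fitted half-maximal concentration for disrupting protein-DNA binding is below 10 micromolar; the record names Rev-erb in its text, so the target is in doubt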
A number is an active result; – = inactive; · = not tested or not shown. An excerpt weighted towards active compounds, which were near 1.9% of everything screened.

SMILES | Rce1 inhib | NR1D1 modulator | beta cell repl | PG9 binder | CR mimetic SO | UCH37 DUB inh | NR1D1 mod conf | others
O=C(Nc1cc(S(=O)(=O)N2CCOCC2)ccc1N1CCCCC1)c1cc(-c2ccccn2)nc2ccccc12 | – | 25 | – | – | – | – | –
Cc1ccc(S(=O)(=O)N2CCOCC2)cc1NC(=O)c1cc(-c2ccccn2)nc2ccccc12 | · | – | – | – | – | – | ·
O=C(c1ccccc1)N1CCN(CC(O)COCC2CC=CCC2)CC1 (stereo not given) | – | – | – | – | – | – | ·
COc1cc(-c2ccc3oc(-c4cccc(C)c4)c(C#CC4(O)CCCCC4)c3c2)cc(OC)c1OC | · | – | – | – | – | · | ·
O=C(O)CSc1ncnc2sc3c(c12)CCCC3 | – | – | – | – | – | – | ·
NNc1nc2c(-c3cccc(C(F)(F)F)c3)nnn2c2ccccc12 | – | – | – | – | – | – | ·
Cc1cc(C(=O)CSc2nnc(-c3ccncc3)n2-c2ccccc2)c(C)n1C | – | – | – | – | – | – | ·
COc1ccc(C(=O)N=c2sc3ccccc3n2C)cc1 | – | 51.9 | – | – | – | – | 23.1
N#Cc1c(NC(=O)CSc2nc3c(c(C(F)(F)F)n2)CCc2ccccc2-3)sc2c1CCCC2 | · | 40.1 | – | – | – | – | 23.5
CCOC(=O)c1c(NC(=S)NCCc2ccccc2)sc2c1CC(C(C)C)OC2 (stereo not given) | – | 26 | – | – | – | – | 25
O=C(COc1ccccc1)NCC1COc2ccccc2O1 (stereo not given) | – | – | – | – | – | – | ·
O=C(NN=Cc1ccco1)C1COc2ccccc2O1 (stereo not given) | · | · | · | · | · | – | ·
O=C(NNc1c2ccccc2nc2ccccc12)c1cccc(O)c1 | – | 20 | – | – | – | – | –
CCc1nnc(NC(=O)C2CCN(c3ncnc4sc(C)c(C)c34)CC2)s1 | · | 35.1 | – | – | – | – | –
COc1ccc(/C(O)=C2/C(=O)C(=O)N(CCCN3CCOCC3)C2c2ccc(OC)cc2)cc1 (stereo not given) | – | – | – | – | – | – | ·
COC(=O)c1ccnc(C=NO)c1 | · | · | · | · | · | – | ·
O=C(COC(=O)c1sc2cc(F)ccc2c1Cl)Nc1ncc(Cl)cc1Cl | – | 64 | – | – | – | – | 37 | RORg DNA counter=–
COCCn1c(=NC(=O)c2ccco2)sc2cc(C(=O)OC)ccc21 | – | 42 | – | – | – | – | 38 | RORg DNA counter=–
CN(C)c1ccc(N=Nc2ccccc2C(=O)OCC(=O)N(C)c2ccccc2)cc1 | – | 22.5 | – | – | – | – | 23.3
CCOC(=O)c1c(NC(=O)c2nc3n(n2)C(C(F)F)CC(C)N3)sc2c1CCCC2 (stereo not given) | – | 22 | – | – | – | – | –
Cc1nn(-c2ccc(Cl)c(Cl)c2)c(=O)c2ccccc12 | – | 48 | – | – | – | – | 41 | RORg DNA counter=–
CC(C)c1nc2sc3c(NCc4ccccc4)ncnc3c2c2c1COC(C)(C)C2 | – | 24 | – | – | – | – | –
CC(=O)c1ccc(NC(=O)COC(=O)c2ccccc2N=Nc2ccc(N(C)C)cc2)cc1 | – | – | – | – | – | – | ·
Cc1ccc(Cl)cc1N1CCN(S(=O)(=O)c2ccc(-c3ccc(=O)[nH]n3)o2)CC1 | – | 135.1 | – | – | – | – | 137.6 | RORg DNA counter=–
CNC(=O)CC1C(=O)N(c2ccc(OC)cc2)C(=S)N1NC(=O)c1cccc(F)c1 (stereo not given) | – | – | – | – | – | – | ·
SMILES | Rce1 inhib | NR1D1 modulator | beta cell repl | PG9 binder | CR mimetic SO | UCH37 DUB inh | NR1D1 mod conf | others
Cc1ccc(C)c(N2CCN(S(=O)(=O)c3ccc(-c4ccc(=O)[nH]n4)o3)CC2)c1 | – | 33.2 | – | – | – | – | –
Cc1nc(C)c(C(=O)NN=Cc2cc(Br)ccc2O)s1 | · | · | · | · | · | – | ·
CN(C)c1ccc(C=C2C=C(c3ccccc3)OC2=O)cc1 | · | 31.9 | · | – | · | · | –
Cc1cc(C(=O)NN=Cc2c(C)n(C)c3ccccc23)n[nH]1 | · | · | · | · | · | – | ·
COc1ccc(CC(=O)Nc2ccc(-c3noc(-c4ccccc4OC)n3)cc2)cc1 | – | 36.3 | – | – | – | – | 55.1 | RORg DNA counter=–
COC(=O)c1ccc2nc(-c3ccccc3)c(Cc3ccccc3C(F)(F)F)n2c1 | · | 22.1 | · | – | · | · | 19.5
CCCCc1nnc(NC(=O)C2CCN(c3ncnc4sc(C)c(C)c34)CC2)s1 | – | 18.9 | – | – | – | – | –
Fc1ccc(NN=Cc2cccnc2)c(F)c1 | · | · | · | · | · | – | ·
Cc1nc(SCC(=O)Nc2ccc3c(c2)OCO3)c(C#N)c2c1CCCC2 | – | – | – | – | – | – | ·
COc1ccc2nc(-c3ccc(CN4CCC(c5nc6ccccc6[nH]5)CC4)cc3)c(-c3ccccc3)nc2c1 | · | – | · | – | · | · | ·
NC(=NOC(=O)c1cccc(F)c1)c1cccc([N+](=O)[O-])c1 | · | · | · | · | · | – | ·
CN(C)c1nc(NCc2ccccc2)nc(NN=Cc2cccc(Br)c2)n1 | · | · | · | · | · | – | ·
CCOc1ccc(C=NNC(=O)c2[nH]ncc2Br)c(O)c1 | · | · | · | · | · | – | ·
Cc1cc(SCC(=O)NN=Cc2cccnc2)nc2c(C)cccc12 | · | · | · | · | · | – | ·
CN(Cc1ccccc1)Cc1nc2c(c(=O)n(C)c(=O)n2C)n1Cc1ccccc1Cl | – | 30.7 | – | – | – | – | 49.6
O=C(NCCC(c1ccccc1)c1ccccc1)c1cnc2sccn2c1=O | – | 26 | – | – | – | – | –
CCn1ncc(C=NNS(=O)(=O)c2ccc(Cl)cc2)c1C | · | · | · | · | · | – | ·
CCC(C=NNC(=O)C(=O)NN=CC(CC)CC)CC | · | · | · | · | · | – | ·
COc1ccccc1Nc1nc2cc(C)ccc2cc1C#N | · | 96 | – | – | – | – | –
CC(=O)c1sc(NC(=O)c2cc(=O)c3ccccc3o2)nc1C | – | – | – | – | – | – | ·
Cc1ccc(-n2ccnc(SCC(=O)NC3CCCC3)c2=O)cc1F | – | – | – | – | – | – | ·
COc1ccc2oc(C(=O)Nc3nc4ccc(S(C)(=O)=O)cc4s3)c(C)c2c1 | – | 30.8 | – | – | – | – | –
CC1CC(=NNC(=O)c2cccc(F)c2)c2ccc(O)cc2C1 (stereo not given) | · | · | · | · | · | – | ·
CC(=O)Nc1ccc(S(=O)(=O)N2CCN(Cc3nc4sc(C)c(C)c4c(=O)[nH]3)CC2)cc1 | – | 31 | – | – | – | – | –
O=C(CN(CCc1ccccc1)S(=O)(=O)c1ccc(Br)cc1)NN=Cc1ccc2c(c1)OCO2 | · | · | · | · | · | – | ·
CCc1cc(=O)oc2c(C)c(OCC(=O)NCc3ccccn3)ccc12 | – | 30 | – | – | – | – | 23
COc1ccc(C2C(C(=O)c3ccc(C)o3)=C(O)C(=O)N2Cc2cccnc2)cc1OC (stereo not given) | – | – | – | – | – | · | ·

From PubChem BioAssay
